Source: ChEMBL document CHEMBL4354873, “Rationally Designed Small-Molecule Inhibitors Targeting an Unconventional Pocket on the TLR8 Protein-Protein Interface” (J Med Chem, 2020)
Active and inactive are the calls of the source. The rule behind the calls is not given here.

Assays:
Assay type in all cases: cell-based
[1] = molecular target: Toll-like receptor 4 (Homo sapiens) (UniProt O00206); assay: Inhibition of human TLR4 expressed in HEK-Blue cells assessed as inhibition of LPS-induced NF-kappaB activation at 20 uM measured after 24 hrs by quanti-blue based SEAP reporter gene assay
Chain of Toll-like receptor 4 (Homo sapiens) (O00206 whole entry): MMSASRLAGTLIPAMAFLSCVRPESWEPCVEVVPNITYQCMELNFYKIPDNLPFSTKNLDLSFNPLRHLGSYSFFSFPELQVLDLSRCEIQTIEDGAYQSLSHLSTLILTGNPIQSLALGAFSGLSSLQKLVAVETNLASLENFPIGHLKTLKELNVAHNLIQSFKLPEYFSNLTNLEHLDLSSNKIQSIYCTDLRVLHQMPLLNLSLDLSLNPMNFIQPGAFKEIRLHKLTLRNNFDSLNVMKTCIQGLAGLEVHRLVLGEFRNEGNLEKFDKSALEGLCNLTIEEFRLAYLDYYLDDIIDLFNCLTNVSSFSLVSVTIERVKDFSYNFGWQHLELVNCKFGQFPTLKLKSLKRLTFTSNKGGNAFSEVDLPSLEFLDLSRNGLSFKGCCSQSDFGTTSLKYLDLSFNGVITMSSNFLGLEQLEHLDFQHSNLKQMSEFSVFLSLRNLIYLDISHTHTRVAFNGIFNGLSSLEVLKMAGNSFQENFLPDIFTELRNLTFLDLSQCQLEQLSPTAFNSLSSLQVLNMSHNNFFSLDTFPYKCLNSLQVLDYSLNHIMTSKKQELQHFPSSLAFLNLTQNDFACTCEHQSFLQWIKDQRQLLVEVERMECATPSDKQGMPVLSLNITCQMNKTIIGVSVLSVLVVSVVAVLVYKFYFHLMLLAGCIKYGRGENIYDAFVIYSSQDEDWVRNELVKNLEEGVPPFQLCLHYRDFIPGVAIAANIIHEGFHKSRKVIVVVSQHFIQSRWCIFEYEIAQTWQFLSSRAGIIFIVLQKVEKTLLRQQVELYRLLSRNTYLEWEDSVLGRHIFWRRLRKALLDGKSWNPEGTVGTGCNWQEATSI
Method in brief: (§1)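 HEK-Blue SEAP format: 4 × 10⁴ cells/well in DMEM with ligand plus compound, 24 h at 37 °C. Supernatant mixed with QUANTI-Blue up to 1 h, then A620 read. Ligands: Pam3CSK4 100 ng/mL (TLR1/2), Pam2CSK4 100 ng/mL (TLR2/6), poly(I:C) 5 µg/mL (TLR3), LPS 20 ng/mL (TLR4), flagellin 50 ng/mL (TLR5), R848 1 µg/mL (TLR7), R848 2 µg/mL (TLR8), ODN2006 0.5 µM (TLR9). Mean ± s.d.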

[2] = molecular target: Toll-like receptor 5 (Homo sapiens) (UniProt O60602); assay: Inhibition of human TLR5 expressed in HEK-Blue cells assessed as inhibition of flagellin-induced NF-kappaB activation at 20 uM measured after 24 hrs by quanti-blue based SEAP reporter gene assay; method in brief: as §1
Chain of Toll-like receptor 5 (Homo sapiens) (O60602 whole entry): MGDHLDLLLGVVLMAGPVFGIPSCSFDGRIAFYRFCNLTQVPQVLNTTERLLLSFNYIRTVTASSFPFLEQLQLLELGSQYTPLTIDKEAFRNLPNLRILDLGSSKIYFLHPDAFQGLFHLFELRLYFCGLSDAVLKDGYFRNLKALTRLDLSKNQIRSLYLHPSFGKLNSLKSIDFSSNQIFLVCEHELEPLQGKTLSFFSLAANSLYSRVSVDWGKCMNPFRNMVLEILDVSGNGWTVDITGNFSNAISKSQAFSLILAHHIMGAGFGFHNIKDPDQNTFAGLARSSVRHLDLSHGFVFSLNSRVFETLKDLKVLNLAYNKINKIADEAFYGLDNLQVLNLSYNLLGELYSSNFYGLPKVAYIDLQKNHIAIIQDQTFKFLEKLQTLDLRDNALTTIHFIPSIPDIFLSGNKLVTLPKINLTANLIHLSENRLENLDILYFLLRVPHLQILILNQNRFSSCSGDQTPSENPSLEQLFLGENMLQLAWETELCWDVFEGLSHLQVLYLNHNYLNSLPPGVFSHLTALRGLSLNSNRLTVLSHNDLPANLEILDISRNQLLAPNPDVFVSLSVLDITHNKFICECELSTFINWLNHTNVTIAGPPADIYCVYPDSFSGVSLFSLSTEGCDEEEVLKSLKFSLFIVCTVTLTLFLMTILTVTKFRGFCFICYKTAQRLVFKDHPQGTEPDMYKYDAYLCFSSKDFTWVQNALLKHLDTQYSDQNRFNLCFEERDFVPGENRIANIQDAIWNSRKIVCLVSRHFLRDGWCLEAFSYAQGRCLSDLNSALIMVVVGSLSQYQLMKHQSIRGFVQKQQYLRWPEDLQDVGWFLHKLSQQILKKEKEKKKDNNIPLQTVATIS

[3] = molecular target: T1, Toll-like receptor 9 (Homo sapiens) (UniProt Q9NR96); assay: Inhibition of human TLR9 expressed in HEK-Blue cells assessed as inhibition of ODN2006-induced NF-kappaB activation at 20 uM measured after 24 hrs by quanti-blue based SEAP reporter gene assay; method in brief: as §1
T1 sequence (whole entry): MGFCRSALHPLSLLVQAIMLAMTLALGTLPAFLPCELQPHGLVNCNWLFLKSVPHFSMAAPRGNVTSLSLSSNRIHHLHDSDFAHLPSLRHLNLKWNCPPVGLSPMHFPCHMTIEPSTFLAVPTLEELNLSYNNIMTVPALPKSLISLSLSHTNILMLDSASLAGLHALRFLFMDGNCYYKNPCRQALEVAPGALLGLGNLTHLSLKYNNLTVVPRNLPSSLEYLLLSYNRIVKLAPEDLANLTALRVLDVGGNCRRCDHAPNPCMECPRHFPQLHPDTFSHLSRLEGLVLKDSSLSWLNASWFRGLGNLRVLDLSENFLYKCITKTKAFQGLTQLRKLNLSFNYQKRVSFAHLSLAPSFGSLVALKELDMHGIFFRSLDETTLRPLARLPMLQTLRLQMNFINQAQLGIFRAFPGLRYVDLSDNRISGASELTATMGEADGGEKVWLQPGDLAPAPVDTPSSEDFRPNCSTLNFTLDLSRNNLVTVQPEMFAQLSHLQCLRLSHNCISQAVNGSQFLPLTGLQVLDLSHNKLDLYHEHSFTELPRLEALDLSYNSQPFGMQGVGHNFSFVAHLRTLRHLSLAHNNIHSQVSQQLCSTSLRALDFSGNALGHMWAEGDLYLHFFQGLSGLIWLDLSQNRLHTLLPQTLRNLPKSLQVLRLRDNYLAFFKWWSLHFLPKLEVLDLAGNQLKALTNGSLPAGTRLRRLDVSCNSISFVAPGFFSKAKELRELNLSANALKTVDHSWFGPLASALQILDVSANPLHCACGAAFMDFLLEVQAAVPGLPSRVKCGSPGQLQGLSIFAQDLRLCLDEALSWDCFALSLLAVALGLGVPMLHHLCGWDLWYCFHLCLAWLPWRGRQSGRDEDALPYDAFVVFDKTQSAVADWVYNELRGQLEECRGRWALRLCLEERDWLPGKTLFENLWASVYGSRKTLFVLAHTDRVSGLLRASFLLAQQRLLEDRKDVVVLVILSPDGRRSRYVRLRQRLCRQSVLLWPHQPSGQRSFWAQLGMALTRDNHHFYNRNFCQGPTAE

[4] = molecular target: TLR2/TLR6 (Homo sapiens) (UniProt O60603+Q9Y2C9); assay: Inhibition of human TLR2/6 expressed in HEK-Blue cells assessed as inhibition of Pam2CSK4-induced NF-kappaB activation at 20 uM measured after 24 hrs by quanti-blue based SEAP reporter gene assay; method in brief: as §1
[5] = molecular target: T2, Toll-like receptor 8 (Homo sapiens) (UniProt Q9NR97); assay: (§2) Inhibition of human TLR8 expressed in HEK-Blue cells assessed as inhibition of R848-induced NF-kappaB activation measured after 24 hrs by quanti-blue based SEAP reporter gene assay
T2 sequence (whole entry): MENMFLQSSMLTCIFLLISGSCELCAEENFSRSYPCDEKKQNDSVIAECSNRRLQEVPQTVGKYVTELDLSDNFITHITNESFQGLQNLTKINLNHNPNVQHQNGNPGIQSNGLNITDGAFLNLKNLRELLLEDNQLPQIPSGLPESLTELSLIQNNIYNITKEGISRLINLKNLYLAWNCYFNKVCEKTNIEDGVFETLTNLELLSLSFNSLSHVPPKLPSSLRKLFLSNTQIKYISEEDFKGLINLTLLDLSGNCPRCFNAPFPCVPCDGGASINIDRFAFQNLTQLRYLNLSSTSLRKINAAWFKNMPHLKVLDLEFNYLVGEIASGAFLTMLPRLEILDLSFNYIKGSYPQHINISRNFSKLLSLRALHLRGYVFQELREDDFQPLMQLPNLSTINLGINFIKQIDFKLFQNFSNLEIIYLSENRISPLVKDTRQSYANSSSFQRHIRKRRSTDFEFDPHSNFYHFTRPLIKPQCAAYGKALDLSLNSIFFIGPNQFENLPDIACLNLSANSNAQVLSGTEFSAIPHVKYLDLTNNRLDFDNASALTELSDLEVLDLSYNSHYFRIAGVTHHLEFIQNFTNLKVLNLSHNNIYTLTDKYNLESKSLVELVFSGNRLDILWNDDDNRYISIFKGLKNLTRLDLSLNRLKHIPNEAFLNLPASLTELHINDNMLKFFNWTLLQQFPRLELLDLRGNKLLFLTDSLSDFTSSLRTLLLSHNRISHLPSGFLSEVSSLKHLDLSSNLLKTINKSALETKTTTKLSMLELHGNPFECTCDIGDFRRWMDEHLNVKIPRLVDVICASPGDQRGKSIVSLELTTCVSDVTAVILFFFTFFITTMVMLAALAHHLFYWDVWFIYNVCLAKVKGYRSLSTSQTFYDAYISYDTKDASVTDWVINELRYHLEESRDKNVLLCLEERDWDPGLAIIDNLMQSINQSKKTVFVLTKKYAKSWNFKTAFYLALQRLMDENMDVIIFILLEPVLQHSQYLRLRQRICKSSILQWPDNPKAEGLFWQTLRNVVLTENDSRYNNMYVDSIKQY

[6] = molecular target: T3, Toll-like receptor 8 (Homo sapiens, UniProt Q9NR97); assay: as §2
T3 sequence (Q9NR97 whole entry): T2 sequence (whole entry)

[7] = molecular target: T2, Toll-like receptor 8 (Homo sapiens); assay: Inhibition of TLR8 in human monocytes assessed as reduction in R848-induced phosphorylated IRAK4 expression measured after 2 hrs by Western blot analysis
Method in brief: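 Monocyte cell lines, 2 × 10⁶/well, differentiated with PMA 100 ng/mL for 24 h. After washes, cells in unsupplemented RPMI received R848 1 µg/mL with varying compound concentrations for 2 h. Nuclear/cytoplasmic fractions extracted and resolved on 10% SDS-PAGE. Blots probed for p65, TRAF3 and p-IRAK4 (1:1000); lamin A/C (nuclear) and β-actin (cytoplasmic) as loading controls.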

CSc1nnc(CCCO)n1-c1cc(C)c(C)c(C)c1
inhibition [1]: inactive
inhibition [2]: inactive
inhibition [3]: inactive
inhibition [4]: inactive
inhibition [5]: Dose-dependent effect
IC50 [6]: 30 nM
inhibition [7]: Dose-dependent effect
